Measured values from PMC11406440 (Food and chemical toxicology : an international journal …, 2024).
“And” between values parts separate entries of the source, which are not always exact repeats. Equal entries are not always repeated. “Also recorded” adds a separate entry of the source.

What was measured:
Deer mice = settings: oral gavage for 28-days, 7 and 14 mg/kg/d; ref Narizzano et al., 2023; cited from earlier work
ear pinna cells = assay: Skin; assay type: in vivo, B6C3F1 mice; settings: 28 days; for Skin CD4+ frequency / Skin CD4+ number / Skin CD8+ frequency / Skin CD8+ number / Skin CD11b + DCs frequency / Skin CD11b + DCs number / Skin CD11b- DCs frequency / Skin CD11b- DCs number / Skin CD45+ frequency / Skin CD45+ number / Skin Cellularity / Skin Eosinophils frequency / Skin Eosinophils number / Skin NK frequency / Skin NK number / Skin Neutrophils frequency / Skin Neutrophils number: mean ± SE
How it was run: (§1)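 Female B6C3F1 mice (5/group) received 25 μl/ear of acetone vehicle or 1.25, 2.5 or 5% w/v test compound on the dorsal surface of each ear, once daily for 28 days. They were euthanized about 24 h later. Single-cell suspensions were made from both auricular dLNs, half a spleen or one ear pinna. Cells were Fc-blocked (anti-CD16/32), stained with surface antibody cocktails and acquired on an LSR II, with FMO gating controls.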

B6C3F1 mice [1] = assay: Serum chemistries after 28-day dermal exposure; assay type: in vivo; settings: 28 days
How it was run: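 After 28 daily ear applications (25 μl/ear; acetone or 1.25, 2.5, 5% w/v), blood was taken by cardiac puncture about 24 h post-dose. Serum was separated by centrifugation and frozen at −20 °C, then run on a Catalyst DX chemistry analyzer for ALKP, BUN, glucose, cholesterol and ALT. There were 4–5 mice/group, with one-way ANOVA and Dunnett's post-test versus vehicle.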

dLN cells = assay: Draining lymph node; assay type: in vivo, B6C3F1 mice; settings: 28 days
How it was run: as §1

B6C3F1 mice [2] = assay: Histopathology; assay type: in vivo; settings: for Liver: bile, increased, hepatocyte, minimal (incidence) / Liver: hypertrophy, hepatocyte, marked (incidence) / Liver: infiltrate, mononuclear cell, mild (incidence) / Liver: infiltrate, mononuclear cell, minimal (incidence) / Liver: necrosis, mild (incidence) / Liver: necrosis, minimal (incidence) / Liver: pigment macrophage, minimal (incidence) / Spleen: decreased cellularity, lymphocyte, mild (incidence): mice affected of 5
How it was run: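 Female B6C3F1 mice (5/group) received 25 μl/ear of acetone vehicle or 1.25–5% w/v test compound daily on both ears for 28 days, with necropsy about 24 h later. Liver, half spleen, half ear pinna and right kidney were fixed in 10% formalin, paraffin-embedded, cut at 5 μm and H&E-stained. A veterinary pathologist scored them per STP guideline, grades 1 (minimal) to 5 (severe).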

[3] = 28 days of 20 mg/kg/d oral gavage, female mice; ref Narizzano et al., 2021; cited from earlier work
[4] = female rats, 14-days of 10 mg/kg/day oral exposure; ref Butenhoff et al., 2009; cited from earlier work
B6C3F1 mice [5] = assay: Organ and body weights after 28-day dermal exposure; assay type: in vivo; settings: 28 days
How it was run: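 Female B6C3F1 mice (5/group) were treated topically on both ears (25 μl/ear) with acetone or 1.25, 2.5, 5% w/v test compound once daily for 28 days. They were weighed at necropsy about 24 h after the last dose. Liver, spleen, kidneys and thymus were cleaned of connective tissue and weighed. Organ weights were reported relative to body weight and uncorrected; dose trend was tested.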

O=S(=O)(O)C(F)(F)C(F)(F)C(F)(F)C(F)(F)C(F)(F)C(F)(F)F [PFHxS, Perfluorohexane sulfonic acid]
PFC formation (Deer mice): reduction | Skin CD4+ frequency (ear pinna cells; 1.25% PFHxS): 2.64 ± 0.25% | Skin CD4+ number (ear pinna cells; 1.25% PFHxS): 2.31 ± 0.36 x 10^3 | Skin CD8+ frequency (ear pinna cells; 1.25% PFHxS): 0.36 ± 0.05% | Skin CD8+ number (ear pinna cells; 1.25% PFHxS): 3.21 ± 0.60 x 10^2 | Skin CD11b + DCs frequency (ear pinna cells; 1.25% PFHxS): 0.64 ± 0.03% | Skin CD11b + DCs number (ear pinna cells; 1.25% PFHxS): 5.17 ± 0.30 x 10^2 | Skin CD11b- DCs frequency (ear pinna cells; 1.25% PFHxS): 1.43 ± 0.18 % | Skin CD11b- DCs number (ear pinna cells; 1.25% PFHxS): 12.30 ± 1.74 x 10^2 | Skin CD45+ frequency (ear pinna cells; 1.25% PFHxS): 8.29 ± 0.74% | Skin CD45+ number (ear pinna cells; 1.25% PFHxS): 8.39 ± 0.66 x 10^4 | Skin Cellularity (ear pinna cells; 1.25% PFHxS): 9.56 ± 0.21 x 10^5 | Skin Eosinophils frequency (ear pinna cells; 1.25% PFHxS): 1.21 ± 0.20 % | Skin Eosinophils number (ear pinna cells; 1.25% PFHxS): 1.00 ± 0.24 x 10^3 | Skin NK frequency (ear pinna cells; 1.25% PFHxS): 0.97 ± 0.11% | Skin NK number (ear pinna cells; 1.25% PFHxS): 8.53 ± 1.49 x 10^2 | Skin Neutrophils frequency (ear pinna cells; 1.25% PFHxS): 0.23 ± 0.03% | Skin Neutrophils number (ear pinna cells; 1.25% PFHxS): 1.79 ± 0.31 x 10^2 | Skin CD4+ frequency (ear pinna cells; 2.5% PFHxS): 3.34 ± 0.18 % | Skin CD4+ number (ear pinna cells; 2.5% PFHxS): 2.10 ± 0.25 x 10^3 | Skin CD8+ frequency (ear pinna cells; 2.5% PFHxS): 0.41 ± 0.07 % | Skin CD8+ number (ear pinna cells; 2.5% PFHxS): 2.52 ± 0.48 x 10^2 | Skin CD11b + DCs frequency (ear pinna cells; 2.5% PFHxS): 0.73 ± 0.08% | Skin CD11b + DCs number (ear pinna cells; 2.5% PFHxS): 4.45 ± 0.48 x 10^2 | Skin CD11b- DCs frequency (ear pinna cells; 2.5% PFHxS): 1.23 ± 0.12 % | Skin CD11b- DCs number (ear pinna cells; 2.5% PFHxS): 7.66 ± 1.11 x 10^2 | Skin CD45+ frequency (ear pinna cells; 2.5% PFHxS): 8.20 ± 0.74% | Skin CD45+ number (ear pinna cells; 2.5% PFHxS): 6.35 ± 0.84 x 10^4 | Skin Cellularity (ear pinna cells; 2.5% PFHxS): 7.67 ± 0.62 x 10^5 | Skin Eosinophils frequency (ear pinna cells; 2.5% PFHxS): 1.75 ± 0.12% | Skin Eosinophils number (ear pinna cells; 2.5% PFHxS): 1.10 ± 0.15 x 10^3 | Skin NK frequency (ear pinna cells; 2.5% PFHxS): 0.78 ± 0.07 % | Skin NK number (ear pinna cells; 2.5% PFHxS): 4.86 ± 0.61 x 10^2 | Skin Neutrophils frequency (ear pinna cells; 2.5% PFHxS): 0.30 ± 0.05% | Skin Neutrophils number (ear pinna cells; 2.5% PFHxS): 1.84 ± 0.33 x 10^2 | Skin macrophage number (ear pinna cells; 5% PFHxS): increase | Skin CD4+ frequency (ear pinna cells; 5% PFHxS): 4.51 ± 0.21 % | Skin CD4+ number (ear pinna cells; 5% PFHxS): 5.82 ± 0.41 x 10^3 | Skin CD8+ frequency (ear pinna cells; 5% PFHxS): 0.73 ± 0.09 % | Skin CD8+ number (ear pinna cells; 5% PFHxS): 9.37 ± 1.32 x 10^2 | Skin CD11b + DCs frequency (ear pinna cells; 5% PFHxS): 1.18 ± 0.05 % | Skin CD11b + DCs number (ear pinna cells; 5% PFHxS): 15.10 ± 0.45 x 10^2 | Skin CD11b- DCs frequency (ear pinna cells; 5% PFHxS): 1.25 ± 0.08 % | Skin CD11b- DCs number (ear pinna cells; 5% PFHxS): 16.10 ± 1.39 x 10^2 | Skin CD45+ frequency (ear pinna cells; 5% PFHxS): 13.48 ± 0.52 % | Skin Cellularity (ear pinna cells; 5% PFHxS): 9.56 ± 0.31 x 10^5 | Skin Eosinophils frequency (ear pinna cells; 5% PFHxS): 2.68 ± 0.31% | Skin Eosinophils number (ear pinna cells; 5% PFHxS): 3.49 ± 0.52 x 10^3 | Skin NK frequency (ear pinna cells; 5% PFHxS): 0.68 ± 0.04 % | Skin NK number (ear pinna cells; 5% PFHxS): 8.76 ± 0.68 x 10^2 | Skin Neutrophils frequency (ear pinna cells; 5% PFHxS): 1.14 ± 0.37 % | Skin Neutrophils number (ear pinna cells; 5% PFHxS): 14.10 ± 4.21 x 10^2 | Serum ALT fold increase (B6C3F1 mice [1]; 1.25% PFHxS dermal): 3.66 fold | Serum ALKP fold increase (B6C3F1 mice [1]; 2.5% PFHxS dermal): 2.11 fold | Serum ALT fold increase (B6C3F1 mice [1]; 2.5% PFHxS dermal): 2.9 fold | Serum BUN change (B6C3F1 mice [1]; 2.5 and 5% PFHxS dermal): decreased | Serum cholesterol change (B6C3F1 mice [1]; 2.5 and 5% PFHxS dermal): decreased | Serum ALKP fold increase (B6C3F1 mice [1]; 5% PFHxS dermal): 2.61 fold | Serum ALKP increase (B6C3F1 mice [1]; 5% PFHxS dermal): 161% | Serum ALT fold increase (B6C3F1 mice [1]; 5% PFHxS dermal): 4.6 fold | Serum ALT increase (B6C3F1 mice [1]; 5% PFHxS dermal): 360% | Serum cholesterol decrease (B6C3F1 mice [1]; 5% PFHxS dermal): 43% | Serum glucose decrease (B6C3F1 mice [1]; 5% PFHxS dermal): 58% | Serum urea nitrogen (BUN) decrease (B6C3F1 mice [1]; 5% PFHxS dermal): 34% | Serum glucose change (B6C3F1 mice [1]; all three PFHxS concentrations (1.25, 2.5, 5%)): decreased | dLN CD4+ T cell number (dLN cells; 1.25%, 2.5%, and 5% PFHxS): significant decrease | dLN CD8+ T cell frequency (dLN cells; 2.5%, 5% PFHxS): increase | dLN eosinophil frequency and number (dLN cells; 2.5%, 5% PFHxS): increase | dLN mean fluorescence intensity of CD86 on B cells (dLN cells; 5% PFHxS): increase | dLN mean fluorescence intensity of MHCII on B cells (dLN cells; 5% PFHxS): increase | dLN total DC number (dLN cells; 5% PFHxS): increase | Liver: bile, increased, hepatocyte, minimal (incidence) (B6C3F1 mice [2]; 1.25% PFHxS, 28 days): 5/5 and 5 | Liver: hypertrophy, hepatocyte, marked (incidence) (B6C3F1 mice [2]; 1.25% PFHxS, 28 days): 5 | Liver: infiltrate, mononuclear cell, mild (incidence) (B6C3F1 mice [2]; 1.25% PFHxS, 28 days): 1/5 and 1 | Liver: infiltrate, mononuclear cell, minimal (incidence) (B6C3F1 mice [2]; 1.25% PFHxS, 28 days): 2/5 and 2 | Liver: necrosis, mild (incidence) (B6C3F1 mice [2]; 1.25% PFHxS, 28 days): 2/5 and 2 | Liver: necrosis, minimal (incidence) (B6C3F1 mice [2]; 1.25% PFHxS, 28 days): 3/5 and 3 | Liver: pigment macrophage, minimal (incidence) (B6C3F1 mice [2]; 1.25% PFHxS, 28 days): 4/5 and 4 | Spleen: decreased cellularity, lymphocyte, mild (incidence) (B6C3F1 mice [2]; 1.25% PFHxS, 28 days): 2/5 and 2 | Liver: bile, increased, hepatocyte, minimal (incidence) (B6C3F1 mice [2]; 2.5% PFHxS, 28 days): 5/5 and 5 | Liver: hypertrophy, hepatocyte, marked (incidence) (B6C3F1 mice [2]; 2.5% PFHxS, 28 days): 5 | Liver: infiltrate, mononuclear cell, mild (incidence) (B6C3F1 mice [2]; 2.5% PFHxS, 28 days): 0 | Liver: infiltrate, mononuclear cell, minimal (incidence) (B6C3F1 mice [2]; 2.5% PFHxS, 28 days): 2/5 and 2 | Liver: necrosis, mild (incidence) (B6C3F1 mice [2]; 2.5% PFHxS, 28 days): 1/5 and 1 | Liver: necrosis, minimal (incidence) (B6C3F1 mice [2]; 2.5% PFHxS, 28 days): 4/5 and 4 | Liver: pigment macrophage, minimal (incidence) (B6C3F1 mice [2]; 2.5% PFHxS, 28 days): 5/5 and 5 | Spleen: decreased cellularity, lymphocyte, mild (incidence) (B6C3F1 mice [2]; 2.5% PFHxS, 28 days): 4/5 and 4 | Liver: bile, increased, hepatocyte, minimal (incidence) (B6C3F1 mice [2]; 5% PFHxS, 28 days): 5/5 and 5 | Liver: hypertrophy, hepatocyte, marked (incidence) (B6C3F1 mice [2]; 5% PFHxS, 28 days): 5 | Liver: infiltrate, mononuclear cell, mild (incidence) (B6C3F1 mice [2]; 5% PFHxS, 28 days): 0 | Liver: infiltrate, mononuclear cell, minimal (incidence) (B6C3F1 mice [2]; 5% PFHxS, 28 days): 1/5 and 1 | Liver: necrosis, mild (incidence) (B6C3F1 mice [2]; 5% PFHxS, 28 days): 1/5 and 1 | Liver: necrosis, minimal (incidence) (B6C3F1 mice [2]; 5% PFHxS, 28 days): 4/5 and 4 | Liver: pigment macrophage, minimal (incidence) (B6C3F1 mice [2]; 5% PFHxS, 28 days): 4/5 and 4 | Spleen: decreased cellularity, lymphocyte, mild (incidence) (B6C3F1 mice [2]; 5% PFHxS, 28 days): 5/5 and 5 | Skin irritation at the site of application (B6C3F1 mice [2]; PFHxS dermal exposure): no skin irritation | Skin histopathology at the dosing site (B6C3F1 mice [2]; PFHxS dermal, 28 days): No microscopic abnormalities; also recorded: no histopathological changes | Serum level [3]: 35000 ng/mL | Serum concentration [4]: 42000 ng/mL | Liver weight (% of body weight) increase vs. vehicle-treated mice (B6C3F1 mice [5]; 1.25% PFHxS dermal): 162% | Spleen weight (% of body) decrease (B6C3F1 mice [5]; 1.25% PFHxS dermal): 25% | Mass of kidneys not corrected for body weight (B6C3F1 mice [5]; 1.25, 2.5, 5% PFHxS dermal): significant decreases | Mass of liver not corrected for body weight (B6C3F1 mice [5]; 1.25, 2.5, 5% PFHxS dermal): significant increases | Mass of spleen not corrected for body weight (B6C3F1 mice [5]; 1.25, 2.5, 5% PFHxS dermal): significant decreases | Mass of thymus not corrected for body weight (B6C3F1 mice [5]; 1.25, 2.5, 5% PFHxS dermal): significant decreases | Kidney weight (as % of body weight) (B6C3F1 mice [5]; 1.25-5% PFHxS dermal): No change | Liver weight (% of body weight) increase vs. vehicle-treated mice (B6C3F1 mice [5]; 2.5% PFHxS dermal): 172% | Spleen weight (% of body) decrease (B6C3F1 mice [5]; 2.5% PFHxS dermal): 37% | Thymus weight (% of body) decrease (B6C3F1 mice [5]; 2.5% PFHxS dermal): 44% | Body weight decrease (B6C3F1 mice [5]; 5% PFHxS dermal): 14% | Liver weight (% of body weight) increase vs. vehicle-treated mice (B6C3F1 mice [5]; 5% PFHxS dermal): 205% | Spleen weight (% of body) decrease (B6C3F1 mice [5]; 5% PFHxS dermal): 38% | Thymus weight (% of body) decrease (B6C3F1 mice [5]; 5% PFHxS dermal): 47%
